Reference: ChEMBL document CHEMBL1132577, “Conformational preferences in a benzodiazepine series of potent nonpeptide fibrinogen receptor antagonists” (J Med Chem, 1999)

Tests used:
[1] = molecular target: Integrin alpha-IIb/beta-3 (Homo sapiens, UniProt P05106+P08514); experiment: Fibrinogen receptor binding affinity was determined by assaying for inhibition of [3H]1 binding to purified Fibrinogen Receptor isolated from human platelets and reconstituted in liposomes
In short: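 Competition binding of the tritiated ligand [³H]-1 to the fibrinogen receptor glycoprotein complex GPIIb/IIIa, purified from human platelets and reconstituted into liposomes. The read-out is inhibition of radioligand binding.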

Homo sapiens = species on record: Homo sapiens; experiment: Inhibition of ADP-induced platelet aggregation in human platelet-rich plasma.; type: functional, organism-based

Integrin alpha-IIb/beta-3, sequence (P05106 27-788 limits assumed): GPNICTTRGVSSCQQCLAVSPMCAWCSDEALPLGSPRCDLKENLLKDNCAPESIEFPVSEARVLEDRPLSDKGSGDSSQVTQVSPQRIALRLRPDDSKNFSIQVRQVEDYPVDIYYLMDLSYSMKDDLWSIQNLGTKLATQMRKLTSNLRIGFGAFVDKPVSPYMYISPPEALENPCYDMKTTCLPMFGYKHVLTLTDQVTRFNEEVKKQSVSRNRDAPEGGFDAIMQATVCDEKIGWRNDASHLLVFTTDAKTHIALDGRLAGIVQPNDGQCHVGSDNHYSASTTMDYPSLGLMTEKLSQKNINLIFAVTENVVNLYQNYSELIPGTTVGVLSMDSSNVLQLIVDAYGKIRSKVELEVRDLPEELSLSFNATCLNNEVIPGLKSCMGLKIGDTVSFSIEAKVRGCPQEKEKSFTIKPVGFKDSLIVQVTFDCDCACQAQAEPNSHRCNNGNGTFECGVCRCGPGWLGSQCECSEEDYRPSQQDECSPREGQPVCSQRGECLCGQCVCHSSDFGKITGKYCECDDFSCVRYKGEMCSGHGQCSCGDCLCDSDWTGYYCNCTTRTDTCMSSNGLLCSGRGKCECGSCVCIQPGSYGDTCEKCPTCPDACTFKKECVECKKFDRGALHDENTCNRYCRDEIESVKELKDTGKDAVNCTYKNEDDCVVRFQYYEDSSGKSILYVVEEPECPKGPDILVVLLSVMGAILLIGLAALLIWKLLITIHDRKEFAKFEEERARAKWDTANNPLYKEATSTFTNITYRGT
Integrin alpha-IIb/beta-3, sequence (P08514 32-887 limits assumed): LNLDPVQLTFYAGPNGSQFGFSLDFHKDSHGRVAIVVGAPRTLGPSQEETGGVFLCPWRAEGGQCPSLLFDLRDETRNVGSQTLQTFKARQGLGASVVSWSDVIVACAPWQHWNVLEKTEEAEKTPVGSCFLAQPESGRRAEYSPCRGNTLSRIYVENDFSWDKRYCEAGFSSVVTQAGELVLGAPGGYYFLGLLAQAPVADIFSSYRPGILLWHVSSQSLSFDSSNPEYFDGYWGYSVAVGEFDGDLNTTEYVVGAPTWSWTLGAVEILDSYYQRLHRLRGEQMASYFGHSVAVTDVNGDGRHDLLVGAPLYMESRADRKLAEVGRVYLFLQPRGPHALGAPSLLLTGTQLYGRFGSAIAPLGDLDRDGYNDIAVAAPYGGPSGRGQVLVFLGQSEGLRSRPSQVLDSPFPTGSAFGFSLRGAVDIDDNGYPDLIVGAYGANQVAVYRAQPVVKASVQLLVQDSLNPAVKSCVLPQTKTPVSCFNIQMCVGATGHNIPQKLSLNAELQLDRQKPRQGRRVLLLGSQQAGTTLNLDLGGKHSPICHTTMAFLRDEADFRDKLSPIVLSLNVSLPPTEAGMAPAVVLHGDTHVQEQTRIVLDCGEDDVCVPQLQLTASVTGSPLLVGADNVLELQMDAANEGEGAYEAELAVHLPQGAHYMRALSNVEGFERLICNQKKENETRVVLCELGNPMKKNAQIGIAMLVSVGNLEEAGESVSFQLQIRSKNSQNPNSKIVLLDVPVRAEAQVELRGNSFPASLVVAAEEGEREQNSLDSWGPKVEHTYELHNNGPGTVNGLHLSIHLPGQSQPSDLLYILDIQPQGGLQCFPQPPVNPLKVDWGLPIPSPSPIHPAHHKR
Integrin alpha-IIb/beta-3, sequence (P08514 891-1039 limits assumed): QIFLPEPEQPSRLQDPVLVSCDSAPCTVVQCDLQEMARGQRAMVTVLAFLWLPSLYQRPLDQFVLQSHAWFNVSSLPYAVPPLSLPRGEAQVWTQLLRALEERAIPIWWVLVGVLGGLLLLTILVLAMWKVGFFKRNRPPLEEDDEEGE

Ki [1] | IC50 (Homo sapiens) | SMILES
80 nM | 930 nM | O=C(O)CC1Nc2cc(CCCCC3CCNCC3)ccc2CN(CCc2ccccc2)C1=O (configuration not stated)
750 nM | 7400 nM | O=C(O)CC1Nc2cc(/C=C\CCC3CCNCC3)ccc2CN(CCc2ccccc2)C1=O (configuration not stated)
2 nM | 34 nM | N=C(N)c1ccc(NC(=O)c2ccc3c(c2)N[C@@H](CC(=O)O)C(=O)N(CCc2ccccc2)C3)cc1
1.9 nM | 15 nM | CN(CCC1CCNCC1)C(=O)c1ccc2c(c1)NC(CC(=O)O)C(=O)N(CCc1ccccc1)C2 (configuration not stated)
– | 3900 nM | N=C(N)c1ccc(NC(=O)c2ccc3c(c2)NC(CC(=O)O)CCC3)cc1 (configuration not stated)
– | > 200000 nM | N=C(N)c1ccc(C(=O)Nc2ccc3c(c2)NC(CC(=O)O)CN(CCc2ccccc2)C3=O)cc1 (configuration not stated)
19 nM | 175 nM | O=C(O)CC1Nc2cc(/C=C/CCC3CCNCC3)ccc2CN(CCc2ccccc2)C1=O (configuration not stated)
22500 nM | > 200000 nM | CN(C(=O)c1ccc2c(c1)CN(CCC(=O)O)C(=O)CC2)c1ccc(C(=N)N)cc1
800 nM | 8300 nM | N=C(N)c1ccc(NC(=O)c2ccc3c(c2)NC(CC(=O)O)CN(CCc2ccccc2)C3=O)cc1 (configuration not stated)
1200 nM | 3100 nM | N=C(N)c1ccc(C(=O)Nc2ccc3c(c2)CN(CC(=O)O)C(=O)CN3)cc1
540 nM | 3000 nM | N=C(N)c1ccc(NC(=O)c2ccc3c(c2)NC(CC(=O)O)CN(CCc2ccccc2)C3)cc1 (configuration not stated)
– | 23000 nM | N=C(N)c1ccc(C(=O)Nc2ccc3c(c2)CN(CC(=O)O)C(=O)NC3)cc1
– | 4700 nM | N=C(N)c1ccc(NC(=O)c2cccc(NC(CC(=O)O)C(=O)O)c2)cc1 (configuration not stated)
4.7 nM | 510 nM | O=C(O)CC1Nc2cc(C(=O)NCCC3CCNCC3)ccc2CN(CCc2ccccc2)C1=O (configuration not stated)
2 nM | 130 nM | N=C(N)c1ccc(C(=O)Nc2ccc3c(c2)NC(CC(=O)O)C(=O)N(CCc2ccccc2)C3)cc1 (configuration not stated)
> 50000 nM | > 200000 nM | CN(C(=O)c1ccc2c(c1)CN(CC(=O)O)C(=O)CC2)c1ccc(C(=N)N)cc1
500 nM | 2200 nM | N=C(N)c1ccc(NC(=O)c2ccc3c(c2)N[C@H](CC(=O)O)C(=O)N(CCc2ccccc2)C3)cc1
290 nM | 2100 nM | N=C(N)c1ccc(C(=O)Nc2ccc3c(c2)CN(CCC(=O)O)C(=O)CN3)cc1
